Results gathered from unrelated publications.
Lines come from different studies, so protocols differ.
Target: Receptor tyrosine-protein kinase erbB-3 (ERBB3, Homo sapiens, UniProt P21860)

SMILES | read-out | method | tested at | remaining binding [%]
O=C(c1ccc(Nc2ncc(Cl)c(-c3ccc(Cl)s3)n2)cc1)N1CCC(N2CCCC2)CC1 | binding | competition with immobilised ligand | 1 µM | 100
CC1CCCN1c1nccc(-c2cnn3ncccc23)n1 (stereo not shown) | binding |  | 1 µM | 100
Nc1ncc2c(n1)-c1c([nH]c3ccc(C#CC4CC4)cc13)CCCC2 | binding | competition with immobilised ligand | 1 µM | 100
Cc1cnn2ncc(-c3ccnc(N(C)C)n3)c2c1 | binding |  | 1 µM | 100
C[C@H](NC(=O)c1cnc2n1[C@](C)(Cc1ccc(C#N)cc1)C(=O)N2c1cc(Cl)c(F)c(Cl)c1)C(=O)NC1(c2ccccn2)CC1 | cell-free assay | competition with immobilised ligand | 1 µM | 100
C[C@@H]1CCN(c2nccc(-c3cnn4ncccc34)n2)C1 | binding |  | 1 µM | 100
Cc1c(C(=O)O)cc(-c2ccc(C3CCNCC3)cc2)c2ccc(-c3ccc(C(F)(F)F)cc3)cc12 | binding | competition with immobilised ligand | 1 µM | 86
CN(C)c1nccc(-c2cnn3ncccc23)n1 | binding |  | 1 µM | 87
Cc1cnc(Nc2ccc(C(=O)N3CCC(N4CCCC4)CC3)cc2)nc1-c1cc2ccccc2s1 | binding | competition with immobilised ligand | 1 µM | 89
c1cnn2ncc(-c3ccnc(N4CCC45COC5)n3)c2c1 | binding |  | 1 µM | 86
CNC(=O)[C@@H]1CC[C@@H](n2c(-c3ccc4cnccc4c3)nc3ccc(C(=O)NCc4cccc(C(N)=O)c4)cc32)C1 | binding | competition with immobilised ligand | 1 µM | 100
N[C@H]1CCN(c2nccc(-c3cnn4ncccc34)n2)C1 | binding |  | 1 µM | 97
CCCOc1ccc([C@H]2[C@H](C(=O)O)[C@@H](c3ccc4c(c3)OCO4)CN2CC(=O)Nc2c(CC)cccc2CC)cc1 | cell-free assay | competition with immobilised ligand | 1 µM | 78
COc1ccnn2ncc(-c3ccnc(N(C)C)n3)c12 | binding |  | 1 µM | 100
COc1ccc2c(O[C@@H]3C[C@H]4C(=O)N[C@]5(C(=O)O)CC5/C=C\CCCCC[C@H](NC(=O)OC5CCCC5)C(=O)N4C3)cc(-c3csc(NC(=O)C(C)C)n3)nc2c1C (stereo partly shown) | cell-free assay | competition with immobilised ligand | 1 µM | 88
C[C@@H](c1ccc(-n2cnc3c(N)ncnc32)cc1)N1CCc2nn(C)c(Cc3ccccc3)c2C1=O | binding | competition with immobilised ligand | 0.1 µM | 55
O=C1CCc2cc(Nc3cc(OC4CCOCC4)c([N+](=O)[O-])cc3Cl)ccc2N1 | cell-free assay | competition with immobilised ligand | 1 µM | 98
O=C(NCC1CCOCC1)c1n[nH]cc1NC(=O)c1c(F)cccc1F | binding | competition with immobilised ligand | 1 µM | 73
CC(C)(O)c1cncc(-c2nc3ccc(F)cc3n2C2CC2)c1 | cell-free assay | competition with immobilised ligand | 1 µM | 80
CCN1CCN(Cc2ccc(C(=O)Nc3ccc(C)c(Oc4ccc5c(c4)CC(=O)N5)c3)cc2C(F)(F)F)CC1 | binding | competition with immobilised ligand | 1 µM | 100
COc1ccc2c(c1)O[C@H](c1ccc(OC)c(OC)c1)C[C@@H]2NC(=O)C1(c2ccc3c(c2)OC(F)(F)O3)CC1 | cell-free assay | competition with immobilised ligand | 1 µM | 92
O=C(c1ccc(Nc2ncc(Cl)c(-c3cc4ccccc4s3)n2)cc1)N1CCC(N2CCCC2)CC1 | binding | competition with immobilised ligand | 1 µM | 81
